miR122 inh = blocks miR-122 activity in Huh7 sensor cells; Huh7 miR-122 Renilla luciferase sensor, 48 h; neutral wells = 0, positive control = 100; activation (reporter increase), % at 12.5 µM; actives 0.3% (n = 340,000); AID 602342;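 active = mean replicate activation score at least 90 and every replicate individually at or above 90; inconclusive = only one of the two criteria met; inactive = neither criterion met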;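 also: higher luciferase means less miR-122 activity so hits act as miR-122 inhibitors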
E-selectin induc = E-selectin induction on HUVECs; actives 0.37% (n = 260,000); activation, % at 7.58 µM; HUVEC E-selectin immunofluorescence imaging; normalized: neutral wells 0, TNF-alpha wells 100; P16581;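 active = mean E-selectin-positive cell signal at least 10% of the positive control, reached in at least 60% of replicates, without over 20% cell loss; inconclusive = no rule given, readout overlaps actives, possibly toxicity-flagged; inactive = the rest, including those meeting only one limit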
Target sequence (P16581 whole entry, looked up): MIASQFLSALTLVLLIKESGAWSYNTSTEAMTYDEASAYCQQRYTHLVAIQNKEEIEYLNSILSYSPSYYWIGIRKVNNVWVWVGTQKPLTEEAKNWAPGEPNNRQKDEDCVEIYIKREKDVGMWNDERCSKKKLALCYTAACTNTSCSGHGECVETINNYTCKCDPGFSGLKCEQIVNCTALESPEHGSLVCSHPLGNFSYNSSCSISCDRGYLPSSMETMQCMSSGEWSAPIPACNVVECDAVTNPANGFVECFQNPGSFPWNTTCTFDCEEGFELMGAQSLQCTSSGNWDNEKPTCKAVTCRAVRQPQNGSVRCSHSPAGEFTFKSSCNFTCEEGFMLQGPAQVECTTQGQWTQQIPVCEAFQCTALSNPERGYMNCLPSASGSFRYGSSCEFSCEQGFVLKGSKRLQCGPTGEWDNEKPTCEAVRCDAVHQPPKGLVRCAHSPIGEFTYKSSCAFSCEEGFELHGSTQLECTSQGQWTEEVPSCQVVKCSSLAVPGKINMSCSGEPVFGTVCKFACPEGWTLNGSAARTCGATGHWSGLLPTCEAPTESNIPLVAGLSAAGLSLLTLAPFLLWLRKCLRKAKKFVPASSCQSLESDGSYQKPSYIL
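Test system – human umbilical vein endothelial cells (HUVEC), E-selectin induction · Input – 3,000 HUVEC seeded per well · Buffer or medium – EGM-2, gelatin · Compound dosing – single-point compound dose · Detection – immunofluorescence imaging · Measure – percent E-selectin-positive cells · Controls – TNF-alpha high, DMSO low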
DENV2 CPE rescue = protects cells from dengue virus 2 cytopathic effect | actives 1.7% (n = 350,000) | CPE inhibition, % at 9.99 µM | DENV2-infected cells, cytopathic effect rescue, plate reader; in the data active = CPE inhibition above about 20%, passing the limit was not always enough; inconclusive = no clear call, values can overlap the other calls; tested in BHK-21 cells;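 also: 0% = median of neutral control wells and 100% = median of positive control wells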
Cneo AK release = Cryptococcus neoformans lysis via adenylate kinase release; C. neoformans lysis, adenylate kinase release luminescence, 4 h; normalised: neutral wells 0, clomiphene wells 100; lysis activity, % at 15 µM; AID 651654; actives 0.2% (n = 360,000);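 active = mean lysis activity across replicates of at least 80%, whatever share of replicates individually reach that level; inactive = mean lysis activity below 80%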
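Assay system: Cryptococcus neoformans yeast cells / Dosing: single-point compound dose / Timing: 4 h at 37 °C static, read 1 h later / Measured by: luminescence of released adenylate kinase using an AK detection reagent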
rRNA inh HTS = inhibitors of bacterial rRNA selective over humanized ribosomes; E. coli WT GFP vs humanized-ribosome RFP mutants, fluorescence, 24 h; hits give low values; DMSO median 0, no signal -100; AID 720706; actives 1.6% (n = 350,000); GFP signal change (wild-type ribosome), % (concentration not given with the values);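 active = significant combined selectivity score with lowered wild-type GFP, culture density cut under 30%, mutant RFP and density less affected; inactive = any of these conditions unmet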
Active calls of the source: *; ? = inconclusive; . = no result given; [ ] = dose if it differs, or a comment. The list is not random: actives were taken first. Their share in the collection is about 3.1%.

SMILES	miR122 inh	E-selectin induc	DENV2 CPE rescue	Cneo AK release	rRNA inh HTS
O=C(/C=C/c1ccc(Cl)cc1)NC1CC2CCC1C2 (stereo not drawn)	-1.8	34.7*	-0.5	-2.8	-50.0
CN1C(=O)c2cc(NC(=O)Cc3cccs3)ccc2OC[C@H]2O[C@@H](CC(=O)NCC3CCCCC3)CC[C@@H]21	-5.6[16.7 µM]	0.2	9.5	-2.7	-1.9
O=C(C[C@H]1CC[C@H](NC(=O)CN2CCOCC2)[C@H](CO)O1)NC1CCCCC1	.	0.0	-9.6	-3.8	2.0
CCCNC(=O)N1C[C@@H](C)[C@@H](OC)CN(C)C(=O)c2cc(NS(C)(=O)=O)ccc2OC[C@H]1C	.	0.0	10.9	-2.8	3.0
COc1ccc(NS(=O)(=O)c2cc(NC(=O)c3ccc(=O)[nH]c3)ccc2C)cc1	99.6*	.	12.9	-2.1	9.3
O=C(C[C@H]1C[C@H]2c3cc(NC(=O)Cc4ccncc4)ccc3O[C@H]2[C@@H](CO)O1)NCc1ccncc1	-2.5[16.7 µM]	-0.8	-1.7	-11.4	-0.6
CCNC(=O)[C@H]1[C@H](CO)[C@H]2Cn3c(ccc(-c4ccccc4)c3=O)[C@H]2N1C(=O)C1CCCC1	-1.2[16.7 µM]	-0.7	-12.3	4.0	0.5
O=C(C[C@@H]1CC[C@@H](NC(=O)c2ccncc2)[C@H](CO)O1)Nc1ccc(-c2ccccc2)cc1	.	0.1	-6.5	.	-2.8
N#C[C@H]1[C@H](c2ccc(C#Cc3ccccc3F)cc2)[C@H](CO)N1C(=O)C1CCCC1	.	0.2	?	.	-1.7
C[C@@H]1CCCCO[C@H](CN(C)Cc2ccncc2)[C@H](C)CN([C@@H](C)CO)C(=O)c2cc(NC(=O)Nc3ccccc3)ccc2O1	-1.4[16.7 µM]	0.0	-3.6	-2.5	-3.1
Nc1nc(SCc2ccc(Cl)c(Cl)c2)n[nH]1	1.0	0.4	11.1	.	-37.0*
Cc1ccc(S(=O)(=O)N2CCN(C(=O)COC(=O)/C=C/c3ccc(F)cc3)CC2)c(C)c1	.	0.6	4.7	-4.2	10.0
CC(=O)N1CCCCN2[C@H](CO)[C@@H](c3ccc(-c4ccc(C)cc4)cc3)[C@H]2C1	-7.9[16.7 µM]	-0.2	-4.1	0.7	5.5
COc1ccc(N(CC(=O)N2CCN(C)CC2)S(=O)(=O)c2cc(C)ccc2OC)cc1Cl	1.9	-1.7	83.2*	-0.2	10.6
Cc1cccc(C)c1Nc1c(-c2ccc(N3CCOCC3)cc2)nc2ncccn12	-0.8	-0.5	8.1	-0.6	-24.6*
CCCNC(=O)Nc1ccc2c(c1)OC[C@H](C)N(Cc1ccncc1)C[C@H](C)[C@@H](OC)CN(C)C2=O	.	-0.2	-3.4	-3.6	-1.6
Nc1ccc(C2(c3ccc(N)cc3)c3ccccc3C(=O)c3ccccc32)cc1	.	0.1	1.8	.	-31.6*
N#C[C@H]1[C@H](c2ccccc2-c2ccccc2F)[C@@H](CO)N1C(=O)C1CC1	.	-0.1	21.5*	.	-3.9
O=C(NCC[C@H]1CC[C@H](NS(=O)(=O)c2cccc(F)c2)[C@@H](CO)O1)C1CCOCC1	.	0.6	-1.9	3.6	0.8
O=[N+]([O-])c1ccc(-c2cn(-c3ccc(Cl)cc3)cn2)cc1	.	-0.2	?	.	-1.7
CO[C@@H]1CN(C)C(=O)c2ccc(NC(=O)C3CCOCC3)cc2OC[C@@H](C)N(CC2CCCCC2)C[C@H]1C	.	0.6	53.7*	2.5	-2.4
Cc1ccc(CNC(=O)CN2c3cccc4cccc(c34)S2(=O)=O)cc1	.	.	-0.8	.	3.4
O=C(C1CC1)N1C[C@H]2[C@@H](c3ccccc31)[C@H](CO)N2C(=O)Cc1ccccn1	0.0[16.7 µM]	0.2	62.9*	-1.1	3.8
CC(=O)c1ccc(OCCCC(=O)Nc2cc(Cl)ccc2-n2cncn2)cc1	.	-0.8	55.6*	-6.4	-0.3
CN1C[C@H]2[C@@H](c3ccccc31)[C@@H](CO)N2C(=O)C1CCCC1	-20.0[16.7 µM]	-0.1	26.7*	-0.1	0.4
COc1ccc(CNc2cc(C)ccc2C)c(OC)c1OC	-13.4	.	.	-1.8	.
C[C@H]1CCCCO[C@H](CN(C)C(=O)Nc2ccc(F)cc2)[C@@H](C)CN([C@@H](C)CO)C(=O)c2cc(NC(=O)Nc3ccc(F)cc3)ccc2O1	-13.4[16.7 µM]	.	45.5*	-0.5	-0.8
O=C(CNC(=S)N(Cc1ccccc1F)C1CCCCC1)NCC1CCCO1 (stereo not drawn)	.	?	-4.4	.	-31.7*

High-throughput results deposited in PubChem by Broad Institute.
